This passage reports Activity and Ratio results from ChEMBL document CHEMBL2401686, “Synthesis of novel 1-[5-(4-methoxy-phenyl)-[1,3,4]oxadiazol-2-yl]-piperazine derivatives and evaluation of their in vivo anticonvulsant activity” (Eur J Med Chem, 2013).

In series [1] the test system is Mus musculus. Nature of the series: Neurotoxicity in mouse assessed as inability to maintain equilibrium on rod at 100 mg/kg, po after 1 hr by rotarod test relative to control. It counts as toxicity, organism-based. On the set-up: dose 100 mg/kg, route oral. To be noted: in vivo. The gist of the method:
(§1)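 Mice pre-trained on accelerating rotorod (10 rpm, rod diameter 3.2 cm), then dosed orally at 100 mg/kg. Neurotoxicity is failure to keep equilibrium on the rod for at least 1 min in each of three trials, checked at 0.5, 1, 2 and 4 h. Reported as animals showing neurotoxicity per number tested (n = 4); phenytoin standard.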

Series [2] deals with Mus musculus. Nature of the series: Neurotoxicity in mouse assessed as inability to maintain equilibrium on rod at 100 mg/kg, po after 0.5 hrs by rotarod test relative to control. The series is classed as toxicity, organism-based. On the set-up: dose 100 mg/kg, route oral. To be noted: in vivo. In a few lines:
as §1
On the technique in general: The rotarod test checks motor coordination on a turning rod.

Series [3] has as its system Rattus norvegicus. Description: Anticonvulsant activity in Wistar rat assessed as protection against maximal electroshock-induced seizure at 100 mg/kg, po administered 30 mins prior to test relative to control. It counts as functional. In a few lines: (§2)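 Male Wistar rats, n = 6 per group; 100 mg/kg given orally as solution in 1% sodium carboxymethyl cellulose, 30 min before maximal electroshock; observed 2 min. E/F is extension phase (s)/flexion phase (s). % protection = (control − test)/control × 100 against vehicle control; phenytoin 100 mg/kg reference; mean values.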
On the technique in general: Protection in the maximal electroshock model is a classic sign of anticonvulsant action.

Series [4] concerns Rattus norvegicus. Description: Anticonvulsant activity in Wistar rat maximal electroshock seizure model assessed as decrease in ratio of extension phase and flexion phase at 100 mg/kg, po administered 30 mins prior to test. It counts as functional. In a few lines: as §2
The subject of series [5] is Mus musculus. Description: Neurotoxicity in mouse assessed as inability to maintain equilibrium on rod at 100 mg/kg, po after 2 hrs by rotarod test relative to control. The series is classed as toxicity, organism-based. More on the design: dose 100 mg/kg, route oral. To be noted: in vivo. In a few lines: as §1
The test system of series [6] is Mus musculus. Nature of the series: Neurotoxicity in mouse assessed as inability to maintain equilibrium on rod at 100 mg/kg, po after 4 hrs by rotarod test relative to control. On the set-up: dose 100 mg/kg, route oral. The series is classed as toxicity, organism-based. To be noted: in vivo. In a few lines: as §1

Molecules are shown by their SMILES.

As to `COc1ccc(-c2nnc(N3CCN(S(=O)(=O)c4ccc(Br)c(C)c4)CC3)o2)cc1`, the Activity in the series on Mus musculus [1] was 0%; in the series on Mus musculus [2] it was 0%; in the series on Rattus norvegicus [3], 52.42%; in the series on Mus musculus [5] it was 0%; in the series on Mus musculus [6], 0%. For the same compound, the Ratio with Rattus norvegicus [4] was 6.29.

As to `COc1ccc(-c2nnc(N3CCN(S(=O)(=O)c4ccc(-c5ccccc5)cc4)CC3)o2)cc1`, the Activity in the series on Mus musculus [1] is on record as 0%; with Mus musculus [2], 0%; in the series with Rattus norvegicus [3], 23.34%; with Mus musculus [5] it was 0%; with Mus musculus [6], 0%. In addition, the Ratio in the series on Rattus norvegicus [4] came to 7.11.

For the compound `COc1ccc(-c2nnc(N3CCN(S(=O)(=O)c4ccc(C#N)cc4)CC3)o2)cc1`, the Activity in the series on Mus musculus [1] was determined as 0%; with Mus musculus [2] it was 0%; with Rattus norvegicus [3] it was 42.4%; in the series on Mus musculus [5] it was 0%; in the series with Mus musculus [6], 0%. Moreover, the Ratio in the series with Rattus norvegicus [4] was 6.34.

`COc1ccc(-c2nnc(N3CCN(S(=O)(=O)c4ccc(C(F)(F)F)cc4[N+](=O)[O-])CC3)o2)cc1`: the Activity in the series with Rattus norvegicus [3] came out at 77.64%. The Ratio with Rattus norvegicus [4] is given as 1.91.

Consider `COc1ccc(-c2nnc(N3CCN(S(=O)(=O)c4ccc(Oc5ccccc5)cc4)CC3)o2)cc1`, for which the Activity stood at 0% in the series with Mus musculus [1]; 0% in the series with Mus musculus [2]; 74.31% in the series with Rattus norvegicus [3]; 0% in the series on Mus musculus [5]; 0% with Mus musculus [6]. In addition, in the series with Rattus norvegicus [4], the Ratio amounted to 1.96.

Take `COc1ccc(-c2nnc(N3CCN(S(=O)(=O)c4cc(Cl)sc4Cl)CC3)o2)cc1`: the Activity with Mus musculus [1] amounted to 0%; in the series with Mus musculus [2] it was 0%; in the series on Rattus norvegicus [3] it was 73.47%; in the series on Mus musculus [5], 0%; in the series with Mus musculus [6], 0%. Besides, the Ratio in the series on Rattus norvegicus [4] was found to be 2.11.

As to `COc1ccc(-c2nnc(N3CCN(S(=O)(=O)c4ccc5ccccc5c4)CC3)o2)cc1`, the Activity is given as 0% in the series on Mus musculus [1]; 0% in the series on Mus musculus [2]; 31.54% in the series on Rattus norvegicus [3]; 25% in the series on Mus musculus [5]; 25% in the series on Mus musculus [6]. In addition, the Ratio in the series on Rattus norvegicus [4] worked out at 6.96.

On to `COc1ccc(-c2nnc(N3CCN(S(=O)(=O)c4c(C)noc4C)CC3)o2)cc1`, for which the Activity with Mus musculus [1] is recorded as 0%; in the series on Mus musculus [2], 0%; with Rattus norvegicus [3] it was 71.25%; in the series with Mus musculus [5], 0%; in the series on Mus musculus [6], 0%. Further, in the series on Rattus norvegicus [4], the Ratio was 2.34.

With `COc1ccc(-c2nnc(N3CCN(S(=O)(=O)c4ccc(C(C)(C)C)cc4)CC3)o2)cc1`, the Activity is on record as 0% with Mus musculus [1]; 0% with Mus musculus [2]; 17.32% in the series with Rattus norvegicus [3]; 0% in the series on Mus musculus [5]; 0% in the series on Mus musculus [6]. Also, in the series with Rattus norvegicus [4], the Ratio is 7.64.

Consider `COc1ccc(-c2nnc(N3CCN(S(=O)(=O)c4ccccc4[N+](=O)[O-])CC3)o2)cc1`, for which the Activity turned out to be 0% in the series on Mus musculus [1]; 0% in the series on Mus musculus [2]; 59.64% with Rattus norvegicus [3]; 0% with Mus musculus [5]; 0% with Mus musculus [6]. In addition, the Ratio with Rattus norvegicus [4] amounted to 5.49.

As for `COc1ccc(-c2nnc(N3CCN(S(=O)(=O)c4cccc(C(F)(F)F)c4)CC3)o2)cc1`, the Activity in the series with Mus musculus [1] was found to be 0%; in the series on Mus musculus [2], 0%; in the series with Rattus norvegicus [3], 53.01%; in the series with Mus musculus [5], 0%; in the series on Mus musculus [6] it was 0%. Moreover, in the series on Rattus norvegicus [4], the Ratio was found to be 6.11.

Take `COc1ccc(-c2nnc(N3CCN(S(C)(=O)=O)CC3)o2)cc1`: the Activity is 0% in the series with Mus musculus [1]; 0% in the series with Mus musculus [2]; 10.63% with Rattus norvegicus [3]; 25% with Mus musculus [5]; 25% in the series with Mus musculus [6]. Also, the Ratio with Rattus norvegicus [4] is 8.15.

With `COc1ccc(-c2nnc(N3CCN(S(=O)(=O)c4ccc(C)cc4)CC3)o2)cc1`, the Activity in the series on Mus musculus [1] amounted to 0%; in the series on Mus musculus [2] it was 0%; with Rattus norvegicus [3] it was 17.03%; in the series with Mus musculus [5], 25%; in the series with Mus musculus [6], 25%. The Ratio in the series with Rattus norvegicus [4] was found to be 7.68.

Regarding `COc1ccc(-c2nnc(N3CCN(S(=O)(=O)c4ccc(Br)cc4)CC3)o2)cc1`, the Activity amounted to 0% in the series on Mus musculus [1]; 0% in the series with Mus musculus [2]; 50.79% in the series with Rattus norvegicus [3]; 0% in the series with Mus musculus [5]; 0% with Mus musculus [6]. Also, the Ratio in the series with Rattus norvegicus [4] was 6.51.

Consider `COc1ccc(-c2nnc(N3CCN(S(=O)(=O)c4ccc(I)cc4)CC3)o2)cc1`, for which the Activity with Mus musculus [1] was found to be 0%; in the series with Mus musculus [2], 0%; with Rattus norvegicus [3], 50.43%; in the series on Mus musculus [5] it was 0%; in the series on Mus musculus [6], 0%. Further, the Ratio in the series on Rattus norvegicus [4] was found to be 6.57.

`O=C1NC(=O)C(c2ccccc2)(c2ccccc2)N1` [PHENYTOIN]: the Activity with Mus musculus [1] is on record as 0%; in the series with Mus musculus [2] it was 0%; with Rattus norvegicus [3] it was 75.88%; in the series with Mus musculus [5], 0%; in the series with Mus musculus [6], 0%. For the same compound, the Ratio in the series with Rattus norvegicus [4] was determined as 1.98.
